# High-throughput results (PubChem)
# The list is not random: actives were taken first. Their share in the collection is about 1.8%.
# M5 ag: CHRM5 agonism in calcium assay; P08912; CHO-K1 hM5 cells, Fluo-8 calcium fluorescence; 0% DMSO wells, 100% maximal acetylcholine response; activation, % at 3 µM; 360,000 tested, 0.19% active;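 active = activation above the run's mean over test compounds plus 3 SD, cut at about 23% in these data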;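 note: signal is peak over basal fluorescence ratio across the kinetic read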
# M5 antag: CHRM5 antagonism in calcium assay. P08912. CHO-hM5 cells, Fluo-8 calcium fluorescence, ACh EC80. inhibition, % at 3 µM. 360,000 tested, 0.59% active;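 active = inhibition above a per-plate cutoff, the mean of that plate's test compounds plus 3 SD, cut at about 27% in these data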;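 note: 0% = acetylcholine EC80 with DMSO and 100% = DMSO without agonist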
# CHRM4 antagonist: antagonists of human muscarinic M4 receptor (CHRM4); P08173; CHO-hM4 cells, ACh EC80, Fluo-8 calcium fluorescence; inhibition, % at 3 µM; 360,000 tested, 0.73% active;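 active = inhibition above its plate's cutoff, the mean inhibition of sample wells plus 3 SD, cut at about 27% in these data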;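 note: 0% = acetylcholine EC80 with DMSO and 100% = DMSO without agonist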
# Target sequence (P08173 whole entry, looked up): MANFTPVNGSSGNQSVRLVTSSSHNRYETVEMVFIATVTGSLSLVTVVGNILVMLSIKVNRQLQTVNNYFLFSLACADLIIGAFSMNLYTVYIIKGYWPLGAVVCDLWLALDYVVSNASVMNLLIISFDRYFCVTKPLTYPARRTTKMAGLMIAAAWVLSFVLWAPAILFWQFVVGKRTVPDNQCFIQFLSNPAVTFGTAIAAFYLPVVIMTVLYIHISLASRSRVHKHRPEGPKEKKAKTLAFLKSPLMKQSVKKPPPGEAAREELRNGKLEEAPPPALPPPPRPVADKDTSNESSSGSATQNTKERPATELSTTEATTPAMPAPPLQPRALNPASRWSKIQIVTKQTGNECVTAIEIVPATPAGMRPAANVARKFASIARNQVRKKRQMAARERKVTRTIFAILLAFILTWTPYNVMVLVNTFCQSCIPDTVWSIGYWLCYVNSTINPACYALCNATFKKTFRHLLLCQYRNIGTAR
# M5 PAM: CHRM5 positive allosteric modulation; activation, % at 3 µM; 360,000 tested, 0.3% active; CHO-K1 hM5, Fluo-8 calcium, ACh EC20 PAM; 0% = ACh EC20, 100% = ACh EC100; P08912; AID 624038;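 active = activation above the run cutoff, the mean activation of all test compounds plus 3 SD, cut at about 18% in these data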
#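 Replicates: One well per compound, no replicates | System: Human M5 receptor in CHO-K1 cells | Benchmarks: Low control EC20 acetylcholine (0%), high control EC100 acetylcholine (100%) | Probe or stimulus: Acetylcholine, EC20 level | Times: Fluo-8 loading 80 min at 37 °C plus 30 min room temperature | Signal: Intracellular calcium via Fluo-8 fluorescence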
# CHRM4 agonist: agonists of human muscarinic M4 receptor (CHRM4) | AID 624127 | P08173 | activation, % at 3 µM | CHO-K1 hM4/Gqi5, Fluo-8 calcium fluorescence; vehicle 0%, full acetylcholine response 100% | 360,000 tested, 0.14% active;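 active = activation above the run mean over all test wells plus 3 SD, cut at about 32% in these data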;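 note: peak over basal fluorescence ratio per well then scaled between controls; 0% = DMSO wells and 100% = acetylcholine at EC100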
# M4 PAM: CHRM4 positive allosteric modulation; P08173; CHO-K1 hM4/Gqi5, Fluo-8 calcium fluorescence, ACh EC20; 0% = ACh EC20, 100% = maximal ACh; activation, % at 3 µM; 360,000 tested, 0.4% active;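 active = activation above its plate's cutoff, the mean activation of sample wells plus 3 SD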
# Numbers without * were called inactive.
SMILES,M5 ag,M5 antag,CHRM4 antagonist,M5 PAM,CHRM4 agonist,M4 PAM
OC(c1ccccc1)(c1nc(-c2ccc(F)c(Cl)c2)cs1)C(F)(F)F (stereo not given),-0.9,2.2,-1.0,-9.8,-0.8,-7.3
Cc1cccc(NC(=O)COC(=O)CN2C(=O)c3ccccc3C2=O)c1,1.2,-2.5,0.5,2.3,0.9,2.1
Cc1ccc(Nc2ncc3c(n2)CC(c2ccco2)CC3=O)c(C)c1 (stereo not given),-1.7,-4.3,1.3,5.0,0.0,28.6*
Cc1cccc(-n2c(O)cnc2Nc2nc(C)cc(C)n2)c1,0.4,27.1*,4.8,-12.3,16.7,-8.3
NC(=O)[C@@H]1CCOc2c(I)cc([N+](=O)[O-])cc2C(=O)N[C@@H](CO)C(=O)NCC(=O)N1,2.5,0.3,-4.2,21.4*,0.1,13.3
CC[C@@H](C)[C@H](NC(=O)OC(C)(C)C)c1nnc(S(=O)(=O)Cc2cc(C)ccc2C)o1,-2.9,7.5,47.8*,-1.9,2.2,-14.8
CCOC(=O)N1CCN(CC(=O)N2c3ccccc3Sc3ccccc32)CC1,13.9,0.9,-16.3,1.2,4.0,2.0
CN1CCC(=C2c3ccccc3C(O)c3ccccc32)CC1 (stereo not given),-7.1,98.7*,96.2*,-18.6,2.4,-20.0
COc1cc(C2C=C(c3cccs3)Nc3ncnn32)cc(OC)c1OC (stereo not given),19.1,16.2,10.3,-9.5,34.5*,-14.5
CCc1nc2ccc(C(=O)NCc3ccc4c(c3)OCO4)cn2c1N(CCC(C)C)CCN(C)C,-2.2,-0.9,-2.3,-1.1,1.3,-4.9
CC(=O)Nc1cccc(NC(=O)c2cc(-c3cccnc3)nc3ccc(Br)cc23)c1,6.4,15.9,31.4*,-18.0,27.3,-12.2
Fc1ccccc1COc1ccc(Br)cc1CNCc1ccncc1,1.5,15.3,36.8*,-22.2,18.8,-11.5
Cc1cc(C)c2c(=O)n(CC(=O)Nc3cccc(F)c3)sc2n1,4.9,7.3,6.2,2.3,17.6,-12.6
COc1ccc(Nc2ncnc3c2cnn3-c2cccc(C)c2)cc1OC,0.5,-4.7,-17.4,-1.2,1.0,8.1
Cc1ccc(C(=O)N/C(=C/c2ccccc2)C(=O)NCC2CCCO2)cc1 (stereo not given),-2.8,-10.0,-22.0,21.5*,-0.6,15.3
Cc1ccc(C(=O)Nc2nnc(-c3ccco3)o2)cc1,2.0,13.6,1.9,21.6*,2.5,17.2
COc1ccc(CCN=C(N)NS(=O)(=O)c2cc(F)ccc2OC)cc1,-2.8,1.9,7.4,3.2,1.0,-2.6
O=C(NCC1CCCO1)c1ccc(NC(=O)c2ccc([N+](=O)[O-])cc2)cc1 (stereo not given),13.9,-29.0,-9.2,13.1,5.8,13.2*
CCc1ccc(-c2nc(CN3CCC(C(=O)N4CCN(c5ccccn5)CC4)CC3)c(C)o2)cc1,-5.5,6.2,-0.8,-8.1,6.8,-13.3
CN(C)CCCOC(=O)C1c2ccccc2Oc2ccccc21,-11.3,97.2*,94.6*,-26.3,1.3,-16.7
CC(C)c1ccc(C(C(=O)NC2CCCCC2)N(C(=O)c2csnn2)C2CC2)cc1 (stereo not given),-2.2,-1.2,-14.5,3.3,0.8,10.2
Cc1ccc(S(=O)(=O)N2C[C@@H]3[C@H]4CC[C@H](C4)[C@@H]3[C@@H](C)[C@H]2c2ccn(Cc3ccccc3)c2)cc1,1.9,3.5,-20.5,-1.2,-0.1,6.3
Cc1cccc2sc(N(CCCN(C)C)C(=O)c3ccc4ncsc4c3)nc12,-6.5,10.7,29.8*,-1.9,11.0,33.8*
N#CC(CCc1ccccc1[N+](=O)[O-])(CCc1ccccc1[N+](=O)[O-])C(N)=O,3.0,15.9,-5.7,-12.4,14.5,-6.8
COc1ccc(N2C(=O)CSC2c2ccc(F)c(F)c2)cc1 (stereo not given),-8.5,4.4,12.5,-7.0,1.2,-9.3
O=C(NCC(c1cccs1)N1CCOCC1)c1ccccc1NS(=O)(=O)c1cccc([N+](=O)[O-])c1 (stereo not given),3.7,0.3,-6.0,-0.7,6.9,-1.5
O=C(Nc1ccc(F)cc1)Nc1cc(OCC(F)(F)F)cc(OCC(F)(F)F)c1,8.0,30.5*,18.9,-17.7,12.1,-12.9
